Test results published in ChEMBL document CHEMBL1126568, “Nucleosides and nucleotides. 122. 2'-C-cyano-2'-deoxy-1-beta-D-arabinofuranosylcytosine and its derivatives. A new class of nucleoside with a broad antitumor spectrum” (J Med Chem, 1993).

What was measured:
[1] = Tested in vitro inhibitory activity against human oral epidermoid carcinoma KB cells; format: functional, cell-based
In short: (§1)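 MTT growth assay: 2 × 10³ cells/well exposed to compound or left untreated for 72 h. MTT then added for 4 h more; formazan dissolved in DMSO and OD read at 540 nm. % inhibition = [1 − OD sample/OD control] × 100. IC₅₀ (μM) is the concentration giving 50% growth inhibition. Single-concentration inhibition measured at 100 μg/mL.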

L1210 [2] = assay: Tested in vitro inhibitory activity against murine leukemia L1210; format: functional, cell-based; settings: Mus musculus; in short: as §1
MCF7 = assay: Tested in vitro against MCF-7 human breast adenocarcinoma; format: functional, cell-based; in short: as §1
OST = assay: Tested in vitro against OST human osteosarcoma; format: functional, cell-based; in short: as §1
PC-13 = assay: Tested in vitro against PC-13 human lung large cell carcinoma; format: functional, cell-based; in short: as §1
[3] = system: KATO III stomach cancer cell line; assay: Tested in vitro against KATO-III human stomach adenocarcinoma; format: functional, cell-based; in short: as §1
MKN-45 = assay: Tested in vitro against MKN-45 human stomach adenocarcinoma; format: functional, cell-based; settings: MKN-45, Stomach; in short: as §1
HOS-TE85 = assay: Tested in vitro against MNNG/HOS cell line human osteosarcoma; format: functional, cell-based; in short: as §1
QG-95 = assay: Tested in vitro against QG-95 human squamous cell carcinoma; format: functional, cell-based; in short: as §1
PC-8 = assay: Tested in vitro against PC-8 human lung adenocarcinoma; format: functional, cell-based; in short: as §1
HT-1080 = assay: Tested in vitro against HT1080 cell line human fibrosarcoma; format: functional, cell-based; in short: as §1
A-375 = assay: Tested in vitro against A-375 cell line human melanoma; format: functional, cell-based; in short: as §1
COLO 320 = assay: Tested in vitro against colo-320 human colon adenocarcinoma; format: functional, cell-based; settings: COLO 320, Colon; in short: as §1
SW48 = assay: Tested in vitro against SW-48 human colon adenocarcinoma; format: functional, cell-based; in short: as §1
PC-9 = assay: Tested in vitro against PC-9 human lung adenocarcinoma; format: functional, cell-based; in short: as §1
ST-KM-1 = assay: Tested in vitro against ST-KM human stomach adenocarcinoma; format: functional, cell-based; settings: ST-KM-1, Stomach; in short: as §1
KKLS = assay: Tested in vitro against KKLS human stomach adenocarcinoma; format: functional, cell-based; in short: as §1
[4] = Percent inhibition against human oral epidermoid carcinoma KB cells at 100 ug/mL; format: functional; in short: as §1
L1210 [5] = assay: Percent inhibition against murine leukemia L1210 at 100 ug/mL; format: functional; settings: Mus musculus; in short: as §1
Mus musculus [6] = assay: Weight change in M5076 mouse reticulum cell sarcoma after administration at 500 mg/kg orally; format: functional; settings: route oral
In short: (§2)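 Female BDF₁ mice with subcutaneous axillary M5076 (10⁶ cells), oral dosing on days 1, 4, 7, 10, 13 and 16 in saline or 5% DMA/0.5% CMC. Body weight change (g) = mean weight on day 20 minus mean weight on day 1.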

Mus musculus [7] = assay: Percent inhibition against M5076 mouse reticulum cell sarcoma after administration at 500 mg/kg orally on day 20; format: functional; settings: M5076, 480 h, route oral
In short: (§3)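 M5076 cells (10⁶ viable, counted by Trypan blue exclusion) implanted subcutaneously into the axillary region of female BDF₁ mice. Drug given orally on days 1, 4, 7, 10, 13 and 16 after inoculation, in saline or in 5% dimethylacetamide/0.5% carboxymethyl cellulose. Six mice per group (three at 400 mg/kg); untreated controls, nine mice. Tumor volume = 0.5 × length × width²; inhibition (%) = (1 − Vt/Vc) × 100 on day 20.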

Mus musculus [8] = assay: Percent treated was determined after administration at 125 mg/kg orally; format: functional; settings: route oral
In short: (§4)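 Female BDF₁ mice bearing subcutaneous M5076 (10⁶ cells, axillary). Oral dosing in saline or 5% DMA/0.5% CMC on days 1, 4, 7, 10, 13 and 16. Groups of six (three at 400 mg/kg), nine untreated controls. T/C (%) = median survival day of treated/median survival day of untreated controls × 100; 60-day survivors also recorded.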

Mus musculus [9] = assay: Percent treated was determined after administration at 62.5 mg/kg orally; format: functional; settings: route oral; in short: as §4
Mus musculus [10] = assay: Percent inhibition against M5076 mouse reticulum cell sarcoma after administration at 62.5 mg/kg orally on day 20; format: functional; settings: M5076, 480 h, route oral; in short: as §3
Mus musculus [11] = assay: Percent treated was determined after administration at 500 mg/kg orally; format: functional; settings: route oral; in short: as §4
Mus musculus [12] = assay: Tested for 60-day survivors after administration at 125 mg/kg orally in M5076 mouse reticulum cell sarcoma; format: functional; settings: route oral
In short: (§5)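 Female BD2F1 mice were implanted s.c. with 1 × 10^6 M5076 cells and dosed orally on days 1, 4, 7, 10, 13 and 16. Vehicle was saline or 5% DMA in 0.5% CMC. Groups had six mice (three at 400 mg/kg), with nine untreated controls. The number of mice alive at 60 days was counted.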

Mus musculus [13] = assay: Tested for 60-day survivors after administration at 750 mg/kg orally in M5076 mouse reticulum cell sarcoma; format: functional; settings: route oral; in short: as §5
Mus musculus [14] = assay: Weight change in M5076 mouse reticulum cell sarcoma after administration at 125 mg/kg orally; format: functional; settings: route oral; in short: as §2
Mus musculus [15] = assay: Tested for 60-day survivors after administration at 62.5 mg/kg orally in M5076 mouse reticulum cell sarcoma; format: functional; settings: route oral; in short: as §5
Mus musculus [16] = assay: Percent treated was determined after administration at 250 mg/kg orally; format: functional; settings: route oral; in short: as §4
Mus musculus [17] = assay: Tested for 60-day survivors after administration at 250 mg/kg orally in M5076 mouse reticulum cell sarcoma; format: functional; settings: route oral; in short: as §5
Mus musculus [18] = assay: Weight change in M5076 mouse reticulum cell sarcoma after administration at 62.5 mg/kg orally; format: functional; settings: route oral; in short: as §2
Mus musculus [19] = assay: Percent treated was determined after administration at 750 mg/kg orally; format: functional; settings: route oral; in short: as §4
Mus musculus [20] = assay: Percent inhibition against M5076 mouse reticulum cell sarcoma after administration at 750 mg/kg orally on day 20; format: functional; settings: M5076, 480 h, route oral; in short: as §3
Mus musculus [21] = assay: Tested for 60-day survivors after administration at 500 mg/kg orally in M5076 mouse reticulum cell sarcoma; format: functional; settings: route oral; in short: as §5
Mus musculus [22] = assay: Weight change in M5076 mouse reticulum cell sarcoma after administration at 750 mg/kg orally; format: functional; settings: route oral; in short: as §2
Mus musculus [23] = assay: Percent inhibition against M5076 mouse reticulum cell sarcoma after administration at 125 mg/kg orally on day 20; format: functional; settings: M5076, 480 h, route oral; in short: as §3
Mus musculus [24] = assay: Weight change in M5076 mouse reticulum cell sarcoma after administration at 250 mg/kg orally; format: functional; settings: route oral; in short: as §2
Mus musculus [25] = assay: Percent inhibition against M5076 mouse reticulum cell sarcoma after administration at 250 mg/kg orally on day 20; format: functional; settings: M5076, 480 h, route oral; in short: as §3

| SMILES | IC50 [1] [µM] | IC50 (L1210 [2]) [µM] | IC50 (MCF7) [µM] | IC50 (OST) [µM] | IC50 (PC-13) [µM] | IC50 [3] [µM] | IC50 (MKN-45) [µM] | IC50 (QG-95) [µM] | IC50 (PC-8) [µM] | IC50 (A-375) [µM] | IC50 (COLO 320) [µM] | IC50 (SW48) [µM] | IC50 (ST-KM-1) [µM] | IC50 (KKLS) [µM] | further results |
| --- | --- | --- | --- | --- | --- | --- | --- | --- | --- | --- | --- | --- | --- | --- | --- |
| CC(=O)Nc1ccn([C@@H]2O[C@H](CO)C=C2C#N)c(=O)n1 | 97.8 | 68.8 |  |  |  |  |  |  |  |  |  |  |  |  |  |
| N#C[C@H]1C(O)[C@@H](CO)O[C@H]1n1ccc(=O)[nH]c1=O (stereo not given in full) |  |  |  |  |  |  |  |  |  |  |  |  |  |  | inhibition at 100 µg/mL [4]: 8.4%; inhibition at 100 µg/mL (L1210 [5]): 10.2% |
| C[C@H]1O[C@@H](n2cc(F)c(=O)[nH]c2=O)[C@H](O)[C@@H]1O [DOXIFLURIDINE] |  |  |  |  |  |  |  |  |  |  |  |  |  |  | Weight change (Mus musculus [6]): 2.5 g; inhibition in vivo at 500 mg/kg (Mus musculus [7]): 19%; T/C (Mus musculus [8]): 98%; T/C (Mus musculus [9]): 88%; inhibition in vivo at 62.5 mg/kg (Mus musculus [10]): 8%; T/C (Mus musculus [11]): 104%; Survivors (Mus musculus [12]): 0; Survivors (Mus musculus [13]): 0; Weight change (Mus musculus [14]): 1.8 g; Survivors (Mus musculus [15]): 0; T/C (Mus musculus [16]): 86%; Survivors (Mus musculus [17]): 0; Weight change (Mus musculus [18]): 2.8 g; T/C (Mus musculus [19]): 92%; inhibition in vivo at 750 mg/kg (Mus musculus [20]): 50%; Survivors (Mus musculus [21]): 0; Weight change (Mus musculus [22]): 0.8 g; inhibition in vivo at 125 mg/kg (Mus musculus [23]): 18%; Weight change (Mus musculus [24]): 2 g; inhibition in vivo at 250 mg/kg (Mus musculus [25]): 15% |

More lines, main results first:

| IC50 [1] [µM] | IC50 (L1210 [2]) [µM] | IC50 (MCF7) [µM] | IC50 (OST) [µM] | IC50 (PC-13) [µM] | IC50 [3] [µM] | IC50 (MKN-45) [µM] | IC50 (QG-95) [µM] | IC50 (PC-8) [µM] | IC50 (A-375) [µM] | IC50 (COLO 320) [µM] | IC50 (SW48) [µM] | IC50 (ST-KM-1) [µM] | IC50 (KKLS) [µM] | SMILES | further results |
| --- | --- | --- | --- | --- | --- | --- | --- | --- | --- | --- | --- | --- | --- | --- | --- |
| 163 | 5.8 | > 360 | > 360 | > 360 | > 360 | > 360 | > 360 | > 360 | 308 | > 360 | > 360 | > 360 | > 360 | N#C[C@H]1[C@H](O)[C@@H](CO)O[C@H]1n1cnc2c(N)ncnc21 | IC50 (HOS-TE85): > 360 µM; IC50 (HT-1080): > 360 µM; IC50 (PC-9): > 360 µM |
| 2.3 | 0.05 | 0.62 | > 410 | > 410 | > 410 | 57.6 | > 410 | 1.1 | > 410 | 0.04 | > 410 | > 410 | > 410 | Nc1ccn([C@@H]2O[C@H](CO)[C@@H](O)[C@@H]2O)c(=O)n1 [CYTARABINE] |  |
